The text below walks through data of ChEMBL document CHEMBL1144876, “Benzodiazepines as potent and selective bradykinin B1 antagonists” (J Med Chem, 2003).

Data set [1] in a line: Oral bioavailability in rat. Type of data set: ADME, organism-based. As to conditions: in vivo.
Data set [2] addresses T1, B1 bradykinin receptor (Rattus norvegicus, UniProt P97583).
T1 sequence (P97583 whole entry): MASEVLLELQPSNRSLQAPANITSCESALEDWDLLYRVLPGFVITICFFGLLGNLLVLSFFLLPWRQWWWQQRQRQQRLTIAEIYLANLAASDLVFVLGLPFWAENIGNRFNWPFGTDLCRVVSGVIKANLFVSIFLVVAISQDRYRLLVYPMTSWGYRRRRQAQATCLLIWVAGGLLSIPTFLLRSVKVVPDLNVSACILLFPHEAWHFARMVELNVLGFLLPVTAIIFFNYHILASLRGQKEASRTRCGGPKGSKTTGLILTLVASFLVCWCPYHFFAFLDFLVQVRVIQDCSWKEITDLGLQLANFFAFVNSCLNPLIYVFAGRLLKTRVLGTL
Briefly: Compound was tested for inhibition against rat Bradykinin receptor B1 using FLIPR assay.

Data set [3] deals with T1, B1 bradykinin receptor. The data set can be described thus: Compound was tested for inhibition against rat Bradykinin receptor B1. In a few lines: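 Radioligand binding using the appropriate radioligand on CHO cells stably expressing rat bradykinin B1 receptor; Ki (nM) determined radiometrically; interassay variability about 10%.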
Data set [4] in a line: Half life after intravenous administration in rat. The format is ADME, organism-based. As to conditions: in vivo.
For data set [5], the target named is T2, B1 bradykinin receptor (Homo sapiens, UniProt P46663).
T2 sequence (P46663 whole entry): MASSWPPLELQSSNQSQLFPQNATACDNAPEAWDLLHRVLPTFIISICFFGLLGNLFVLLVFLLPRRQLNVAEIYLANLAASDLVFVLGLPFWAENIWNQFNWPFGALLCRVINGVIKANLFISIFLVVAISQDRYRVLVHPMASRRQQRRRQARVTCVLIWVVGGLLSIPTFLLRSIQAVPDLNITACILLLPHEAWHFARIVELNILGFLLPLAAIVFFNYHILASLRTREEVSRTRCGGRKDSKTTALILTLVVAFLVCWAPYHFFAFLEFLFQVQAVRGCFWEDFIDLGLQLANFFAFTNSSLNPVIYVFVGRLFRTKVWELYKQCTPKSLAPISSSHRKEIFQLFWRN
The data set can be described thus: Compound was tested for inhibition against human bradykinin B1 receptor using FLIPR assay.

In data set [6] the target is T2, B1 bradykinin receptor. The data set can be described thus: Inhibition of human bradykinin B1 receptor.

pIC50, pKi: −log10 of the molar value.

`CCCN1C(=O)[C@H](NC(=O)Nc2ccc(N3CCN(c4ccncc4)CC3)cc2)N=C(CCc2ccccc2)c2ccccc21` showed a bioavailability in data set [1] of 3.4%. The compound also had a pIC50 against B1 bradykinin receptor [2] of 8.55. This compound gave a pKi at B1 bradykinin receptor [3] of 9.04. In data set [4], this compound gave a half-life of 162 min.
In turn, `CCCN1C(=O)[C@H](NC(=O)Nc2ccc(N3CCC(N4CCCCC4)CC3)cc2)N=C(C2CCCCC2)c2ccccc21` had a bioavailability in data set [1] of 10%. The pIC50 against B1 bradykinin receptor [2] was 7.23; at B1 bradykinin receptor [5], 7.61. In addition, the pKi at B1 bradykinin receptor [3] is 7.74; at B1 bradykinin receptor [6] it was 8.24. The half-life in data set [4] was 192 min.
In the case of `CCCN1C(=O)[C@H](NC(=O)Nc2ccc(N3CCC(N4CCCCC4)CC3)cc2)N=C(CCc2ccccc2)c2ccccc21`, the bioavailability in data set [1] came out at 4.9%. The figures for the pIC50 on B1 bradykinin receptor [2] and against B1 bradykinin receptor [5] were 8.14 and 8.32, respectively. For the same compound, the results for the pKi on B1 bradykinin receptor [3] and on B1 bradykinin receptor [6] were 8.71 and 8.86, respectively. This compound had a half-life in data set [4] of 144 min.
`CCCN1C(=O)[C@H](NC(=O)Nc2ccc(N3CCN(c4ccncc4)CC3)cc2)N=C(C2CCCCC2)c2ccccc21` registered a bioavailability in data set [1] of 2.5%. Further, the pIC50 at B1 bradykinin receptor [2] is 7.62; against B1 bradykinin receptor [5], 8.10. Further, the pKi on B1 bradykinin receptor [6] is 8.88. The compound further had a half-life in data set [4] of 138 min.
Turning to `CCCN1C(=O)[C@H](NC(=O)Nc2ccc(N3CCC(N4CCCCC4)CC3)cc2)N=C(c2ccc(C)cc2)c2ccccc21`, the bioavailability in data set [1] is 32%. Moreover, the pIC50 was 7.57 against B1 bradykinin receptor [2] and 7.19 against B1 bradykinin receptor [5]. The pKi at B1 bradykinin receptor [3] was 7.77; on B1 bradykinin receptor [6], 7.87. The compound further had a half-life in data set [4] of 258 min.
`CCCN1C(=O)[C@@H](NC(=O)Nc2ccc(N3CCC(N4CCCCC4)CC3)cc2)N=C(C2CCCCC2)c2ccccc21` showed a pIC50 on B1 bradykinin receptor [5] of 5.66. Moreover, the pKi on B1 bradykinin receptor [6] was 5.99.
Take `CCCN1C(=O)C(NC(=O)Nc2ccc(N3CCN(c4ccccc4)CC3)cc2)N=C(C2CCCCC2)c2ccccc21` (configuration not stated): the pKi on B1 bradykinin receptor [6] is less than 5.00.
Still for that read-out and setting: the same measure for `CCCN1C(=O)C(NC(=O)Nc2ccc(N3CCN(c4ccccn4)CC3)cc2)N=C(C2CCCCC2)c2ccccc21` (configuration not stated): 7.01.
At B1 bradykinin receptor [6], `CCCN1C(=O)C(NC(=O)Nc2ccc(N3CCCCC3)cc2)N=C(C2CCCCC2)c2ccccc21` (configuration not stated) gave a pKi of less than 5.00.
Same read-out and setting: the same measure for `CCCN1C(=O)C(NC(=O)Nc2ccc(N3CCN(c4cccnc4)CC3)cc2)N=C(C2CCCCC2)c2ccccc21` (configuration not stated): 7.07; for `O=C(CCCN1C(=O)CN=C(C2CCCCC2)c2ccccc21)Nc1ccc(N2CCC(N3CCCCC3)CC2)cc1`: 6.85; for `CCCN1C(=O)C(NC(=O)Nc2ccc(N3CCC(c4ccncc4)CC3)cc2)N=C(CCc2ccccc2)c2ccccc21` (configuration not stated): 7.26.
Consider `CCCN1C(=O)C(NC(=O)Nc2ccc(N3CCC(N(C)C)CC3)cc2)N=C(C2CCCCC2)c2ccccc21` (configuration not stated), for which, at B1 bradykinin receptor [5], the pIC50 is 6.79. The pKi on B1 bradykinin receptor [6] was 7.55.

One may read the bioavailability as the share of a dose that reaches the circulation, judged against a reference dose that is usually intravenous. Lower therefore signals poor availability. As a reminder, the pIC50 is the negative decadic logarithm of the IC50, by convention in mol/L. Lower therefore signals a large IC50. By pKi is commonly meant −log10 of the Ki, conventionally taken in molar units. Low values mean a high Ki, high ones a low Ki. As usually defined, the half-life is the time in which the quantity being followed falls by half. The low end stands for fast loss, the high end for slow loss.
